This is an account of results in ChEMBL document CHEMBL4725360, “Optimization of Acetazolamide-Based Scaffold as Potent Inhibitors of Vancomycin-Resistant Enterococcus” (J Med Chem, 2020).

≈ marks a conversion by molar mass, not a printed value. Calls of active or inactive are those of the source. The rule behind the calls is not given here.

For series [1], the system named is Enterococcus faecium. The experiment in a line: Antibacterial activity against Enterococcus faecium ATCC 700221 by CLSI protocol based assay. The series is classed as functional. Summed up:
(§1)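 Broth microdilution per CLSI. Strains grown aerobically overnight on trypticase soy agar at 37 °C. Inoculum set to 0.5 McFarland, diluted in trypticase soy broth to about 5 × 10⁵ CFU/mL. Agents serially diluted, plates incubated aerobically at 37 °C for 18–20 h. MIC is the lowest concentration with no visible growth. Compound stocks 10 mg/mL in DMSO.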

Series [2] has as its system Enterococcus faecium. The series can be described thus: Inhibition of carbonic anhydrase in Enterococcus faecium HM-965 assessed as antibacterial activity incubated for 18 to 20 hrs in presence of 5% CO2 by CLSI protocol based broth microdilution assay. The following applies: time hrs 18-20. Summed up:
(§2)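 CLSI broth microdilution: inoculum about 5 × 10⁵ CFU/mL in trypticase soy broth with serial dilutions of agents. Paired plates incubated at 37 °C for 18–20 h, one set in ambient air ("normal"), the other under 5% CO₂. MIC is the lowest concentration completely inhibiting visible growth.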

Series [3] deals with Enterococcus faecium. The experiment in a line: Inhibition of carbonic anhydrase in Enterococcus faecium NR-31972 assessed as antibacterial activity incubated for 18 to 20 hrs in presence of ambient air by CLSI protocol based broth microdilution assay. The following applies: time hrs 18-20. Summed up: as §2
Series [4] deals with Enterococcus faecium. The experiment in a line: Antibacterial activity against Enterococcus faecium NR-31916 incubated for 18 to 20 hrs under aerobic condition by CLSI protocol based broth microdilution assay. The series is classed as functional. The following applies: time hrs 18-20. Summed up: as §1
In series [5] the test system is Enterococcus faecalis. The experiment in a line: Inhibition of carbonic anhydrase in Enterococcus faecalis HM-334 assessed as antibacterial activity incubated for 18 to 20 hrs in presence of ambient air by CLSI protocol based broth microdilution assay. The note with it: time hrs 18-20. Summed up: as §2
Series [6] has as its system Enterococcus faecium. The series can be described thus: Inhibition of carbonic anhydrase in Enterococcus faecium ATCC 700221 assessed as antibacterial activity incubated for 18 to 20 hrs in presence of 5% CO2 by CLSI protocol based broth microdilution assay. The note with it: time hrs 18-20. Summed up: as §2
The test system of series [7] is Enterococcus faecium. The experiment in a line: Inhibition of carbonic anhydrase in Enterococcus faecium ATCC 700221 assessed as antibacterial activity incubated for 18 to 20 hrs in presence of ambient air by CLSI protocol based broth microdilution assay. The following applies: time hrs 18-20. Summed up:
as §2

A further series has as its system Caco-2. The series can be described thus: Cytotoxicity against human Caco2 cells at 128 ug/ml incubated for 2 hrs by MTS assay. Type of series: cell-based. The note with it: caco-2, 2 h, dose 128 µg/ml. The method, boiled down:
(§3)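 Caco-2 cells maintained in DMEM with 10% FBS, non-essential amino acids and penicillin-streptomycin at 37 °C, 5% CO₂. Compound exposure for 2 h in serum-free medium at several concentrations; DMSO-matched controls. Viability expressed relative to DMSO controls (mean ± SD), and CC₅₀ derived.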

The test system of series [8] is Enterococcus faecium. The series can be described thus: Inhibition of carbonic anhydrase in Enterococcus faecium NR-31971 assessed as antibacterial activity incubated for 18 to 20 hrs in presence of ambient air by CLSI protocol based broth microdilution assay. The following applies: time hrs 18-20. Summed up:
as §2

Series [9] relates to Enterococcus faecium. The experiment in a line: Inhibition of carbonic anhydrase in Enterococcus faecium NR-31971 assessed as antibacterial activity incubated for 18 to 20 hrs in presence of 5% CO2 by CLSI protocol based broth microdilution assay. The following applies: time hrs 18-20. Summed up:
as §2

A short description of series [10]: Cytotoxicity against human Caco2 cells incubated for 2 hrs by MTS assay. The series is classed as cell-based. The following applies: Caco-2 cells. The method, boiled down:
as §3

In series [11] the test system is Enterococcus faecium. The series can be described thus: Antibacterial activity against Enterococcus faecium NR-28978 incubated for 18 to 20 hrs under aerobic condition by CLSI protocol based broth microdilution assay. Type of series: functional. The note with it: time hrs 18-20. The method, boiled down:
as §1

The subject of series [12] is Enterococcus faecium. The experiment in a line: Inhibition of carbonic anhydrase in Enterococcus faecium NR-31972 assessed as antibacterial activity incubated for 18 to 20 hrs in presence of 5% CO2 by CLSI protocol based broth microdilution assay. The following applies: time hrs 18-20. Summed up:
as §2

Series [13] concerns Enterococcus faecalis. The series can be described thus: Inhibition of carbonic anhydrase in Enterococcus faecalis HM-334 assessed as antibacterial activity incubated for 18 to 20 hrs in presence of 5% CO2 by CLSI protocol based broth microdilution assay. The note with it: time hrs 18-20. The method, boiled down: as §2
Series [14] relates to Enterococcus faecalis. The series can be described thus: Antibacterial activity against Enterococcus faecalis NR-31970 incubated for 18 to 20 hrs under aerobic condition by CLSI protocol based broth microdilution assay. The note with it: time hrs 18-20. The series is classed as functional, organism-based. Summed up:
as §1

The subject of series [15] is Enterococcus faecalis. The experiment in a line: Antibacterial activity against Enterococcus faecalis NR-31975 incubated for 18 to 20 hrs under aerobic condition by CLSI protocol based broth microdilution assay. The note with it: time hrs 18-20. Type of series: functional, organism-based. Summed up:
as §1

For series [16], the system named is Enterococcus faecium. The experiment in a line: Antibacterial activity against Enterococcus faecium NR-31903 incubated for 18 to 20 hrs under aerobic condition by CLSI protocol based broth microdilution assay. The series is classed as functional. The following applies: time hrs 18-20. Summed up: as §1
Series [17] concerns Enterococcus faecium. The experiment in a line: Inhibition of carbonic anhydrase in Enterococcus faecium HM-965 assessed as antibacterial activity incubated for 18 to 20 hrs in presence of ambient air by CLSI protocol based broth microdilution assay. The following applies: time hrs 18-20. The method, boiled down:
as §2

For the molecule `CCOc1ccc2nc(S(N)(=O)=O)sc2c1` [ETHOXZOLAMIDE], the MIC in the series with Enterococcus faecium [1] was found to be 1 µg/mL (≈ 3.87 µM).
With `NS(=O)(=O)c1nnc(NC(=O)CC2CCCCC2)s1`, the MIC was over 64 µg/mL with Enterococcus faecium [2]; 0.06 µg/mL in the series on Enterococcus faecium [3]; 0.125 µg/mL (≈ 0.411 µM) against Enterococcus faecium [4]; 0.03 µg/mL in the series on Enterococcus faecalis [5]; over 64 µg/mL in the series on Enterococcus faecium [6]; 0.06 µg/mL in the series on Enterococcus faecium [7]. The MIC is 0.03 µg/mL in the series on Enterococcus faecium [8]; over 64 µg/mL in the series on Enterococcus faecium [9]; 0.125 µg/mL (≈ 0.411 µM) with Enterococcus faecium [11]; over 64 µg/mL in the series on Enterococcus faecium [12]; over 64 µg/mL in the series with Enterococcus faecalis [13]; 0.125 µg/mL (≈ 0.411 µM) against Enterococcus faecium [16]. Besides, the MIC in the series on Enterococcus faecium [17] came out at 0.06 µg/mL. Further, the Activity entry with Caco-2 is reported as “Non-Toxic”. Besides, the CC50 at 2 h in series [10] is over 128 µg/mL. The outcome in the series with Enterococcus faecalis [14] and with Enterococcus faecalis [15] was Active.
